From PubChem BioAssay
Most compounds without a hit are left out; they make up all but 0.77% or so of the library.
Furin inhibitor – human furin inhibitors, primary screen, biochemical, fluorescence intensity; P09958; purified furin, fluorogenic substrate cleavage; inhibition, % at 20 µM or 30 µM; 220,000 compounds, 0.061% hits; in the data active means inhibition above about 25%
ABCG2 inh – ABCG2 efflux pump inhibitors, primary screen, multiplex with ABCB1, IgMXP3 cells, flow cytometry; AID 1325, 2008; JC-1 efflux; 190,000 compounds, 0.1% hits; inhibition, % at 6.6 µM;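 active means inhibition above 80%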;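 further: 0% = DMSO and 100% = nicardipine control wells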
Target sequence (Q9UNQ0 whole entry, looked up): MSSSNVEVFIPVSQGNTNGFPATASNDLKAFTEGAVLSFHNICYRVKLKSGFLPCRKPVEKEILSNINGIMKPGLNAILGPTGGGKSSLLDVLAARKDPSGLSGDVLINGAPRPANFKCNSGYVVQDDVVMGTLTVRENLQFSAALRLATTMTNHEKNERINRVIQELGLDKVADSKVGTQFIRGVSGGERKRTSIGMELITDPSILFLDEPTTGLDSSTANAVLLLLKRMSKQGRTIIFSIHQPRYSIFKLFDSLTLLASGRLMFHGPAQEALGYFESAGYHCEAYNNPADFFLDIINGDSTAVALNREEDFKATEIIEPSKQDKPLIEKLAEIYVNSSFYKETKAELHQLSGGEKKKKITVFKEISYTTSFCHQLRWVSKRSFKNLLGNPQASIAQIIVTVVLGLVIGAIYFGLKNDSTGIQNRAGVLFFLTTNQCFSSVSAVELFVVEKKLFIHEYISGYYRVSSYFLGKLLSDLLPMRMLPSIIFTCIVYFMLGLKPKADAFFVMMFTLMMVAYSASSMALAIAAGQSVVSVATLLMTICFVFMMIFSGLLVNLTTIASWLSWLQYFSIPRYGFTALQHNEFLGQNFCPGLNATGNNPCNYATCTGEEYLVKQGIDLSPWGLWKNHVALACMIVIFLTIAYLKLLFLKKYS
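Measure – % inhibition of efflux relative to nicardipine and DMSO · Test system – ABCG2 IgMXP3 and barcoded ABCB1 CCRF-Adr cell mix · Control set – nicardipine as high control, DMSO as low control · Compound – one concentration, 6.6 µM final · Signal – flow cytometry of retained JC-1 fluorescence · Timing – 10 min exposure at 25 °C with rotation, no wash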
PERK inhibitor – block of dimerizer-induced PERK translation repression, primary screen, PERK inhibitor project, CHO PERK-DD cells, SEAP luminescence, HTS; Eukaryotic translation initiation factor 2-alpha kinase 3 (Homo sapiens), Q9NZJ5; CHO PERK-DD fusion, SEAP luminescence translation reporter; inhibition, % at 5.6 µM; 220,000 compounds, 0.17% hits;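 active means inhibition above the mean inhibition of all tested compounds plus 3 SD, set separately per screening campaign, cut at about 2.9% in these data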;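 further: PERK kinase domain activated by AP20187 dimerizer at 100 nM; 0% = DMSO with dimerizer and 100% = rapamycin at 8.4 µM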
Rad51 HR inh – human RAD51 strand exchange inhibitors, primary screen, biochemical, fluorescence; AID 1385, 2008; inhibition, % at 10 µM; DNA repair protein RAD51 homolog 1 (Homo sapiens), Q06609; 200,000 compounds, 0.085% hits; hRad51 DNA strand exchange, fluorescence dequenching;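 active means inhibition above 40% at the single screening dose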;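 further: 0% = DMSO control wells and 100% = blanks with heterologous ssDNA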
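Test system: preformed human Rad51 ssDNA filaments. Compound dosing: single dose, 10 µM final compound. Incubation: filaments 15 min 37 °C, then compound 30 min. Technique: FRET fluorescence dequenching, excitation 485 nm, emission 520 nm. Read-out basis: percent inhibition from fluorescence, normalised to plate control and blank means. Benchmarks: plate controls and plate blanks.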
HMGR II inh – inhibitors of E. faecalis class II HMGR, primary screen, biochemical, Enterococcus faecalis; purified E. faecalis HMGR, NADPH absorbance 340 nm kinetic; HMG-CoA reductase (Enterococcus faecalis, mvaE); 190,000 compounds, 0.41% hits; AID 1066, 2008; inhibition, % at 10 µM;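 active means inhibition above a set limit, the median over all tested compounds plus 3 SD, cut at about 9.5% in these data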;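 further: enzyme runs in reverse so mevalonate oxidation gives rising NADPH absorbance; 0% = complete reaction with DMSO and 100% = background rate lacking mevalonate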
ABCB1 block – ABCB1 efflux pump inhibitors, primary screen, cell-based, multiplex, flow cytometry, ABCG2 counter-screen. ATP-dependent translocase ABCB1 (Homo sapiens), P08183. CCRF-Adr cells, JC-1 efflux. inhibition, % at 6.6 µM. 190,000 compounds, 0.067% hits. AID 1326, 2008; in the data active means inhibition above about 40%;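 further: 0% = vehicle and 100% = reference inhibitor; higher value means more JC-1 retained so stronger ABCB1 efflux block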
Active calls of the source: *; · = no result shown.

SMILES | Furin inhibitor | ABCG2 inh | PERK inhibitor | Rad51 HR inh | HMGR II inh | ABCB1 block
Cc1ccccc1-n1cc(CNCc2c(C(=O)N(C)C)nc3ccc(Cl)cn23)cn1 | -26 | 1 | 0 | -10 | 13* | 0
COC(=O)[C@@H](NC(=O)O[C@@H]1C(=O)c2cc(Br)ccc2O[C@H]1c1cccc(OC)c1)C(C)C | -5 | 9 | 0 | · | -6 | 2
COC1=NS(=O)(=O)c2ccccc21 | -12 | 3 | 1 | 13 | -3 | 0
CC(=O)Nn1c(-c2ccccc2)cc2ccccc21 | -20 | 2 | 1 | 85* | -5 | 1
COC(=O)c1c(N2C(=O)[C@H]3[C@@H](C2=O)[C@]2(C(=O)Nc4c(C)cc(C)cc42)N2CCC[C@@H]32)sc(C)c1C | -25 | 3 | -1 | -9 | 1 | 2
C=CC[C@]12CC=CC(=O)[C@@]1(O)O[C@H](c1ccc(OC)c(OC)c1)[C@H]2C | · | · | · | -5 | · | ·
N#Cc1c(NC(=O)CCN2C(=O)c3ccccc3C2=O)oc(-c2ccccc2)c1-c1ccccc1 | -7 | 2 | 1 | -11 | -2 | 1
CC1(C)CC(N=c2cc(-c3ccccc3)oc3ccc(Cl)cc23)CC(C)(C)N1 | 11 | 1 | 0 | 53* | -2 | -1
C=CCN(CC=C)CCOc1ccc(C)cc1[N+](=O)[O-] | -12 | 2 | 0 | 21 | -1 | 0
CCCCNC(=O)Nc1nc2ccc(CC)cc2s1 | -17 | 1 | 0 | 0 | 7 | 0
O=C1Nc2ccccc2S/C1=C/c1cccs1 | -16 | · | -1 | 0 | · | ·
Cc1ccc(C(=O)NC2CCS(=O)(=O)C2)cc1S(=O)(=O)N1CCCCCC1 (stereo not given) | -6 | 0 | 0 | 4 | -1 | 0
O=C(Cn1ncc2c(=O)oc3ccccc3c21)Nc1nc2ccccc2s1 | 25* | 0 | 1 | 3 | -2 | 0
CCC(C)NC(=O)COC(=O)c1ccccc1OCC(=O)Nc1ccc(Br)cc1 (stereo not given) | -13 | 21 | -1 | 1 | -12 | 1
Cc1ccc(-c2cc3ncc(C#N)c(N)n3n2)cc1 | -27 | 24 | 1 | 4 | -8 | 2
CCOC(=O)C1=NNC2(c3ccc(Cl)cc3)C(=O)N(c3ccc(C)cc3)C(=O)C12 (stereo not given) | -17 | 41 | 0 | -6 | -8 | 1
COc1cc(NC(=O)c2cccc(Br)c2)nc(OC)n1 | -24 | 4 | 0 | 1 | 0 | 0
Cc1nc(SC2CC(=O)N(c3ccccc3)C2=O)n[nH]1 (stereo not given) | -30 | 2 | 2 | -2 | 13* | 0
CC(=O)Nc1ccc(NC(=O)c2ccc(Cl)nc2)cc1 | -17 | · | 1 | 42* | · | ·
Cc1cccc(OC2CCN(Cc3nc(CC4CC4)no3)CC2)c1 | -24 | 0 | 3.0* | · | -7 | 0
C=CCNC(=O)Nc1ccc(F)cc1F | -24 | 0 | 3.4* | -3 | -9 | 0
Cn1c(=O)c2c(O)c(C=Nc3ccc(F)cc3)c(=O)n(C)c2n(C)c1=O | -8 | · | 1 | -2 | · | ·
Cc1ccc([N+](=O)[O-])cc1Nc1nc(N2CCOCC2)nc(N2CCOCC2)n1 | 6 | 5 | 0 | 11 | 10* | -2
CCOC(=O)C1CC(C)=C(C)CC1C(=O)O (stereo not given) | -16 | · | 0 | 7 | · | ·
CCOC(=O)Cn1cc(C#N)c2cccc(CC)c21 | -21 | 3 | 3.3* | 2 | -9 | 0
SMILES | Furin inhibitor | ABCG2 inh | PERK inhibitor | Rad51 HR inh | HMGR II inh | ABCB1 block
COC(=O)/C(=C\Nc1cccc(Cl)c1C)c1ncc(C(F)(F)F)cc1Cl | -23 | 1 | 2 | 79* | -10 | 0
C(=C\c1ccccc1)/CNCC1CCCO1 (stereo not given) | -11 | -1 | 0 | · | 11* | 0
Cc1ccc(C(C(=O)NC(C)(C)C)N(Cc2ccc3c(c2)OCO3)C(=O)c2ccc(CN3CCOCC3)o2)o1 (stereo not given) | -30 | 0 | 0 | -2 | 15* | 0
O=C(Cn1nnc(-c2ccc(Cl)cc2)n1)NCC1CCCCC1 | -27 | 0 | 2 | 2 | 0 | -1
CCn1cc(C2=NOC(C(=O)Nc3cc(C)nn3-c3ccccc3)C2)c(C)n1 (stereo not given) | -17 | 1 | 0 | 4 | -1 | 1
NC(=S)Nc1nccc(-c2cccs2)n1 | -18 | 14 | 2 | 41* | -7 | 1
Cc1cccc(-n2c(CNC(=O)c3ccc(S(=O)(=O)N(C)C)cc3)nnc2SCC(=O)Nc2ccc(F)cc2)c1 | -7 | 4 | 1 | -5 | -2 | 0
CCOc1ccccc1C(=O)Nc1cc(OC)ccc1OC | 5 | 100* | -2 | -4 | -1 | 3
CCCCCC(=O)Nc1cccc2ccccc12 | -15 | 5 | 2 | 43* | -2 | 0
O=Cc1cc(N=Nc2cccc(C(=O)O)c2)ccc1O | -7 | 2 | 1 | 47* | 1 | 1
COc1cccc(CN2CCCC(CNC(=O)c3ccc(F)cc3)C2)c1OC (stereo not given) | -24 | 0 | -1 | -3 | 0 | 0
Cc1ccc(S(=O)(=O)N2CC3CCCC2C3)cc1 (stereo not given) | -8 | · | 1 | 17 | · | ·
CCOC(=O)c1c(NC(=O)C(C)Sc2cccc[n+]2[O-])sc2c1CCN(Cc1ccccc1)C2 (stereo not given) | -16 | 9 | -1 | -65 | -1 | 17
COc1ccc(N2C(=O)CC(N3CCC(O)(c4ccc(Cl)cc4)CC3)C2=O)cc1 (stereo not given) | -7 | 2 | 0 | -3 | -3 | 0
COc1ccc(N2C(=O)CC(N3CCN(S(=O)(=O)c4ccc(Cl)cc4)CC3)C2=O)cc1 (stereo not given) | -30 | 2 | 0 | -7 | 9.6* | 1
COc1ccc(C(=O)NCC(=O)OC2CCCCC2=O)cc1 (stereo not given) | -22 | 1 | 3.6* | -6 | -4 | 0
CCOc1ccc(CNc2ccc(S(N)(=O)=O)cc2)cc1 | -14 | 1 | 3.3* | -8 | -5 | 0
